{"source": "paper PMC4547841", "about": "(Bioorganic & medicinal chemistry letters, 2013)", "key": {"[1]": {"tested_on": "hsp90 and FKBP51", "experiment": "TPR co-chaperone and hsp90 binding assay, FKBP51", "procedure,_shortened": "(§1)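 Binding of each TPR co-chaperone (Unc45, CHIP, TOM70, HOP, Cyp40, FKBP52, FKBP51) to hsp90 measured with increasing test compound, 0–5μM or 0–10μM depending on compound.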"}, "[2]": {"tested_on": "hsp90 and TOM70", "experiment": "TPR co-chaperone and hsp90 binding assay, TOM70", "procedure,_shortened": "as §1"}, "[3]": {"tested_on": "FKBP51", "experiment": "FKBP51 protein level in HeLa cell lysate, western blot", "assay_type": "cell-based", "settings": "n≥3", "procedure,_shortened": "(§2)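 HeLa cells treated with test compounds at two concentrations each (100nM and 1μM, or 5μM and 50μM). Cell lysates analysed by western blot. Bands quantitated by densitometry, normalized to GAPDH and to DMSO control. n≥3, mean±SEM.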"}, "[4]": {"tested_on": "HeLa cells", "settings": "assay not described; HeLa treated at IC50 and ten-fold over IC50; ref [36]; cited from earlier work"}, "[5]": {"tested_on": "FKBP52", "experiment": "FKBP52 protein level in HeLa cell lysate, western blot", "assay_type": "cell-based", "settings": "n≥3", "procedure,_shortened": "as §2"}, "[6]": {"tested_on": "glucocorticoid receptor (GR)", "experiment": "Glucocorticoid receptor", "assay_type": "cell-based", "settings": "HeLa; 17-AAG 100 nM and 1 μM; n≥3", "procedure,_shortened": "as §2"}, "[7]": {"tested_on": "hsp70", "experiment": "hsp70 protein level in HeLa cell lysate, western blot", "assay_type": "cell-based", "settings": "normalized to GAPDH and DMSO control, n≥3", "procedure,_shortened": "as §2"}, "[8]": {"tested_on": "HSF1", "experiment": "HSF1 protein level in HeLa cell lysate, western blot", "assay_type": "cell-based", "settings": "17-AAG 100 nM and 1 μM, normalized to GAPDH and DMSO control, n≥3", "procedure,_shortened": "as §2"}, "[9]": {"tested_on": "heat shock response", "experiment": "Heat shock response", "assay_type": "cell-based", "settings": "HeLa; 17-AAG 100 nM and 1 μM, CA1 and SM145 5 μM and 50 μM; hsp70, hsp90, HSF1 levels"}, "[10]": {"tested_on": "hsp90", "experiment": "hsp90 protein level in HeLa cell lysate, western blot", "assay_type": "cell-based", "settings": "17-AAG 100 nM and 1 μM, normalized to GAPDH and DMSO control, n≥3", "procedure,_shortened": "as §2"}, "[11]": {"tested_on": "hsp90", "experiment": "Luciferase refolding assays", "assay_type": "biochemical", "settings": "17-AAG 1 μM, SM145 50 μM (Figure 3); CA1 in Supplemental Figure S3", "procedure,_shortened": "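Refolding of heat-denatured firefly luciferase, read as luciferase activity over time up to 2 h, in two systems: rabbit reticulocyte lysate, and a pure protein system with 1μM hsp70, 0.2μM hsp40, 0.1μM HOP and 0.5μM hsp90. Test compounds at 1μM or 50μM. n=3, mean±SEM.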"}, "[12]": {"tested_on": "hsp90 and HOP", "experiment": "TPR co-chaperone and hsp90 binding assay, HOP", "settings": "CA1 0–10 μM; some Figure 5 data marked * previously published, ref [31]"}, "[13]": {"tested_on": "hsp90 and Cyp40", "experiment": "TPR co-chaperone and hsp90 binding assay, Cyp40", "settings": "CA1 at 10 μM", "procedure,_shortened": "as §1"}, "[14]": {"tested_on": "hsp90 and Unc45", "experiment": "TPR co-chaperone and hsp90 binding assay, Unc45", "settings": "CA1 0–10 μM", "procedure,_shortened": "as §1"}, "[15]": {"tested_on": "hsp90 and FKBP52", "experiment": "TPR co-chaperone and hsp90 binding assay, FKBP52", "settings": "CA1 0–10 μM; some Figure 5 data marked * previously published, ref [31]"}, "[16]": {"tested_on": "hsp90 and CHIP", "experiment": "TPR co-chaperone and hsp90 binding assay, CHIP", "settings": "CA1 at 10 μM", "procedure,_shortened": "as §1"}, "[17]": {"tested_on": "hsp90 and immunophilins", "settings": "millimolar concentration; ref [28]; cited from earlier work"}, "[18]": {"settings": "17-AAG 100 nM and 1 μM, normalized to GAPDH, compared to DMSO"}}, "data": [{"smiles": "C=CCNC1=C2C[C@@H](C)C[C@H](OC)[C@H](O)[C@@H](C)/C=C(\\C)[C@H](OC(N)=O)[C@@H](OC)/C=C\\C=C(/C)C(=O)NC(=CC1=O)C2=O", "note": "[17-AAG]", "values": [{"measurement": "inhibition of FKBP51 binding to hsp90", "setting": "[1]; 17-AAG at 5 μM", "value": "only partially inhibits"}, {"measurement": "inhibition of TOM70 binding to hsp90", "setting": "[2]; 17-AAG at 5 μM", "value": "only partially inhibits"}, {"measurement": "FKBP51 protein level, fold increase", "setting": "[3]; [18]", "value": "~ 2 fold"}, {"measurement": "IC50", "setting": "[4]", "value": "~0.1", "unit": "µM"}, {"measurement": "FKBP52 protein level, fold increase", "setting": "[5]; [18]", "value": "~ 4 fold"}, {"measurement": "GR protein level", "setting": "[6]", "value": "no change"}, {"measurement": "hsp70 protein level, fold increase", "setting": "[7]; 17-AAG 100 nM and 1 μM", "value": "~ 2.5 fold"}, {"measurement": "HSF1 protein level, fold increase", "setting": "[8]", "value": "~4", "unit": "fold"}, {"measurement": "heat shock response triggered", "setting": "[9]", "value": "triggering the heat shock response"}, {"measurement": "hsp90 protein level, fold increase", "setting": "[10]", "value": "~3", "unit": "fold"}, {"measurement": "luciferase activity over time", "setting": "[11]", "value": "reduce the luciferase activity over time"}]}, {"smiles": "CO[C@H]1[C@H](OC(=O)c2ccc(C)[nH]2)[C@H](O)[C@@H](Oc2ccc3c(O)c(NC(=O)c4c[nH]c(C(=O)Nc5c(O)c6ccc(O[C@H]7OC(C)(C)[C@@H](OC)[C@H](OC(=O)c8ccc(C)[nH]8)[C@@H]7O)c(C)c6oc5=O)c4C)c(=O)oc3c2C)OC1(C)C", "note": "[CA1, coumermycin A1]", "values": [{"measurement": "effect on binding between hsp90 and FKBP51", "setting": "[1]; CA1 0–10 μM", "value": "no impact"}, {"measurement": "inhibition of TOM70 binding to hsp90", "setting": "[2]; CA1 at 10 μM", "value": "inhibiting"}, {"measurement": "effect on binding between hsp90 and HOP", "setting": "[12]", "value": "no impact"}, {"measurement": "FKBP51 protein level", "setting": "[3]; CA1 5 μM and 50 μM", "value": "little change"}, {"measurement": "inhibition of Cyp40 binding to hsp90", "setting": "[13]", "value": "inhibiting"}, {"measurement": "FKBP52 protein level", "setting": "[5]; CA1 at high concentrations, relative to control", "value": "slightly decreases"}, {"measurement": "hsp70 protein level", "setting": "[7]; 5 μM and 50 μM", "value": "maintenance of hsp70 protein levels"}, {"measurement": "effect on binding between hsp90 and Unc45", "setting": "[14]", "value": "no impact"}, {"measurement": "effect on binding between hsp90 and FKBP52", "setting": "[15]", "value": "no impact"}, {"measurement": "inhibition of CHIP binding to hsp90", "setting": "[16]", "value": "inhibiting"}, {"measurement": "heat shock response triggered", "setting": "[9]", "value": "the HSR was not triggered"}, {"measurement": "luciferase activity over time", "setting": "[11]", "value": "reduce the luciferase activity over time"}]}, {"smiles": "CO[C@@H]1[C@@H](OC(N)=O)[C@@H](O)[C@H](Oc2ccc3c(O)c(NC(=O)c4ccc(O)c(CC=C(C)C)c4)c(=O)oc3c2C)OC1(C)C", "note": "[novabiocin]", "values": [{"measurement": "disruption of immunophilins from binding to hsp90", "setting": "[17]", "value": "disrupts immunophilins from binding to hsp90"}]}]}
